Measured values published in ChEMBL document CHEMBL5724801, “EUbOPEN Chemogenomics Library - Multiplex” (2024).
Values joined by “and” are separate entries in the source; they are usually repeats but may differ in a detail not shown here. Identical values can stand only once.

Test system: HEK-293T
Experiment: Multiplex assay against HEK293T
Assay type: toxicity, cell-based
Settings: human
Method in brief: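 At seeding, live cells were stained with Hoechst33342, BioTracker Green Microtubule Cytoskeleton Dye, MitoTracker Red and Annexin V Alexa Fluor 680. After compound addition they were imaged on a CQ1 microscope at 37°C and 5% CO2, and CellPathfinder machine-learning gating sorted them into Hoechst high-intensity objects or normal cells, with normal cells further split into healthy, pyknosed or fragmented nuclei and pyknosed cells into mitotic or apoptotic. Tubulin, mitochondrial-mass and membrane-permeability phenotypes are given as per cents of cells with healthy nuclei.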

[1] = 12 h, 1 µM, compound concentration 1 uM
[2] = 12 h, 10 µM, compound concentration 10 uM
[3] = 24 h, 1 µM, compound concentration 1 uM
[4] = 24 h, 10 µM, compound concentration 10 uM
[5] = 48 h, 1 µM, compound concentration 1 uM
[6] = 48 h, 10 µM, compound concentration 10 uM

SMILES: CC(C)c1ccc(/C=N/NC(=O)c2ccc(O)cc2)cc1
- Population Apoptotic (%) [1]: 6.34% and 9.68%
- Population Fragmented Nuclei (%) [1]: 1.61% and 0.64%
- Population Healthy Nuclei (%) [1]: 60.22% and 20.38%
- Population Hoechst High Intensity Objects (%) [1]: 0.53% and 0%
- Population Membrane Permeable-Phenotype (%) [1]: 0.45% and 0%
- Population Mitochondria Different-Phenotype (%) [1]: 40.62% and 43.75%
- Population Mitotic Cells (%) [1]: 93.66% and 90.32%
- Population Normal (%) [1]: 99.47% and 100%
- Population Pyknosed Nuclei (%) [1]: 38.17% and 78.98%
- Total Cell Count [1]: 374 and 157
- Population Apoptotic (%) [2]: 12.69% and 7.75%
- Population Fragmented Nuclei (%) [2]: 8.73% and 1.3%
- Population Hoechst High Intensity Objects (%) [2]: 0.28% and 0%
- Population Membrane Permeable-Phenotype (%) [2]: 0%
- Population Mitochondria Different-Phenotype (%) [2]: 41.58% and 26.09%
- Population Mitotic Cells (%) [2]: 87.31% and 92.25%
- Population Normal (%) [2]: 99.72% and 100%
- Population Pyknosed Nuclei (%) [2]: 37.75% and 83.77%
- Total Cell Count [2]: 356 and 154
- Population Apoptotic (%) [3]: 16.67% and 14.29%
- Population Fragmented Nuclei (%) [3]: 1.59% and 2.38%
- Population Healthy Nuclei (%) [3]: 75.09% and 35.12%
- Population Hoechst High Intensity Objects (%) [3]: 0%
- Population Membrane Permeable-Phenotype (%) [3]: 0.71% and 3.39%
- Population Mitochondria Different-Phenotype (%) [3]: 15.53% and 13.56%
- Population Mitotic Cells (%) [3]: 83.33% and 85.71%
- Population Normal (%) [3]: 100%
- Population Pyknosed Nuclei (%) [3]: 23.32% and 62.5%
- Population Tubulin-Different-Phenotype (%) [3]: 14.59% and 5.08%
- Population Apoptotic (%) [4]: 14.4% and 12.98%
- Population Fragmented Nuclei (%) [4]: 6.23% and 2.06%
- Population Healthy Nuclei (%) [4]: 70.88% and 30.41%
- Population Hoechst High Intensity Objects (%) [4]: 0%
- Population Membrane Permeable-Phenotype (%) [4]: 0.78% and 0%
- Population Mitochondria Different-Phenotype (%) [4]: 15.5% and 15.25%
- Population Mitotic Cells (%) [4]: 85.6% and 87.02%
- Population Normal (%) [4]: 100%
- Population Pyknosed Nuclei (%) [4]: 22.89% and 67.53%
- Population Tubulin-Different-Phenotype (%) [4]: 5.43% and 1.69%
- Total Cell Count [4]: 546 and 194
- Population Apoptotic (%) [5]: 8.44% and 19.78%
- Population Fragmented Nuclei (%) [5]: 2.76% and 1.47%
- Population Healthy Nuclei (%) [5]: 85.78% and 53.92%
- Population Hoechst High Intensity Objects (%) [5]: 0.15% and 0%
- Population Membrane Permeable-Phenotype (%) [5]: 4.34% and 1.82%
- Population Mitochondria Different-Phenotype (%) [5]: 13.72% and 24.55%
- Population Mitotic Cells (%) [5]: 91.56% and 80.22%
- Population Normal (%) [5]: 99.85% and 100%
- Population Apoptotic (%) [6]: 10.39% and 16.36%
- Population Fragmented Nuclei (%) [6]: 4.43% and 3.38%
- Population Healthy Nuclei (%) [6]: 84.38% and 70.05%
- Population Hoechst High Intensity Objects (%) [6]: 0.22% and 0%
- Population Membrane Permeable-Phenotype (%) [6]: 1.81% and 0.69%
- Population Mitochondria Different-Phenotype (%) [6]: 7.58% and 15.17%
- Population Mitotic Cells (%) [6]: 89.61% and 83.64%
- Population Normal (%) [6]: 99.78% and 100%
- Population Pyknosed Nuclei (%) [6]: 11.19% and 26.57%
- Population Tubulin-Different-Phenotype (%) [6]: 1.03% and 9.66%
